Assay outcomes deposited in PubChem BioAssay by The Scripps Research Institute Molecular Screening Center.
CHO parental Ca – counter-screen: ATP calcium response change in parental CHO cells. inhibition, % at 5.6 µM. parental CHO-K1, ATP-induced calcium, Fluo-8 fluorescence. AID 463079. 330,000 compounds, 0.63% hits;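 active means inhibition above that plate's mean sample inhibition plus 3 SD, cut at about 26% in these data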;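 further: 0% = ATP-challenged DMSO wells and 100% = DMSO wells without ATP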
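Test system: untransfected parental CHO cell line. Compound: one dose, 5.6 µM nominal. Detection: intracellular calcium via Fluo-8 no-wash fluorescent dye. Measure: % inhibition. Benchmarks: ATP-challenged DMSO wells low, unchallenged DMSO wells high.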
OX1R antag-1 – antagonists of human orexin 1 receptor. O43613. CHO/OX1R cells, Fluo-8 calcium fluorescence, orexin A. inhibition, % at 5 µM. 330,000 compounds, 0.43% hits;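 active means inhibition above its plate's threshold, mean inhibition of all tested compounds on the plate plus 3 SD, cut at about 37% in these data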;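 further: 0% = orexin A challenge wells and 100% = SB-334867-A antagonist wells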
Target sequence (O43613 whole entry, looked up): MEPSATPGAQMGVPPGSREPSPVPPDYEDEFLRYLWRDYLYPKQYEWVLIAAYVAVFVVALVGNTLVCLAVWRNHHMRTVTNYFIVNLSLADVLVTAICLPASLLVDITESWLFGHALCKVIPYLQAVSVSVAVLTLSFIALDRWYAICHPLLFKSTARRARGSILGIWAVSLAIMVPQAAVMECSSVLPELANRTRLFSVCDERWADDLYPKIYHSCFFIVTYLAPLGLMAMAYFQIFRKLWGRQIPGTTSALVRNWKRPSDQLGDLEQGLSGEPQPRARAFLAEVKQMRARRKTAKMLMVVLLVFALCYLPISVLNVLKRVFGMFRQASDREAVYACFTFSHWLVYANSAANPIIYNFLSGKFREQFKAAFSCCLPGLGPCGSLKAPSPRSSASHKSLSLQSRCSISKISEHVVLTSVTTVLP
OX1R antag-2 – blocks the human orexin 1 receptor | inhibition, % at 6.6 µM | 330,000 compounds, 1.8% hits | OX1R-expressing cells, FRET antagonist read-out | O43613; in the data active means inhibition mostly above about 38%, no sharp cut-off; inactive means mostly below about 40%;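 further: 0% = agonist challenge alone and 100% = reference antagonist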
GalR3 antagonist – antagonists of human GalR3 | O60755 | HEK293 GalR3-CNG cAMP membrane potential fluorescence; galR3 body fused to GalR1 C-terminus | inhibition, % at 3 µM | 360,000 compounds, 0.44% hits | AID 651719;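 active means inhibition above the screen-wide average plus 3 SD, cut at about 13% in these data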;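 further: forskolin and galanin both at EC90 stimulate the cells; cAMP rise reported by CNG channel membrane potential dye signal; 0% = forskolin plus galanin with DMSO and 100% = forskolin alone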
Target sequence (O60755 1-299 limits assumed): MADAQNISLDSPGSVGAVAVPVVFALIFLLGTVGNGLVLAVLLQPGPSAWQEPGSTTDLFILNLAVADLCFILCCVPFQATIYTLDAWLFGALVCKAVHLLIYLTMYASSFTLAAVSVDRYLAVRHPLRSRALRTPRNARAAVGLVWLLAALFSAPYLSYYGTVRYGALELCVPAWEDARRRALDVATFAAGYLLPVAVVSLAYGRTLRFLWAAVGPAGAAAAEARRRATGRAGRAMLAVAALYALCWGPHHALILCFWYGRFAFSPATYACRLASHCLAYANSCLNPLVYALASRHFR
TAAR1 agonist – agonists of human TAAR1. Q96RJ0. CHO RD-HGA16 TAAR1, Fluo-8 calcium fluorescence; vehicle wells 0%, saturating PEA agonist 100%. activation, % at 3 µM. 360,000 compounds, 0.99% hits;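 active means activation above the mean activation of all test compounds in the run plus 3 SD, cut at about 38% in these data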
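Test system: RD-HGA16 (CHO) cells co-expressing Gα16 and hTAAR1 / Benchmarks: DMSO vehicle as 0%, PEA at EC100 as 100% / Repeats: no replicates (n 1) / Measure: % activation from peak over basal fluorescence ratio, DMSO-to-PEA scaled / Timing: 17-24 h plating, Fluo-8 75 min 37 °C, 30 min RT / Technique: kinetic Fluo-8 calcium fluorescence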
TAAR1 antag – human TAAR1 antagonism | Q96RJ0 | inhibition, % at 3 µM | 360,000 compounds, 1.5% hits | CHO RD-HGA16 TAAR1, Fluo-8 calcium fluorescence, antagonist | AID 624466;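 active means inhibition above a per-plate cutoff, the mean inhibition of test compounds on that plate plus 3 SD, cut at about 49% in these data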;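 further: 0% = DMSO plus EC80 beta-PEA response and 100% = DMSO alone without agonist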
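Assay system: CHO-derived RD-HGA16 cells stably expressing human TAAR1 plus Gα16. Timing: 140 s kinetic read after compound, 140 s after agonist. Technique: kinetic Fluo-8 calcium fluorescence measurement. Measure: % inhibition of agonist calcium response.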
TAAR1 nonsel count – nonselective antagonism, TAAR1 counter-screen; shares compounds with TAAR1 antag; counterscreen cell line, calcium fluorescence, antagonist mode; inhibition, % at 3 µM; 2,400 compounds, 77% hits; AID 651780; in the data active means inhibition above about 22%;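 further: CHO-Ga16 host cells stimulated with ATP at an EC80 level; 0% = agonist EC80 plus vehicle and 100% = vehicle without agonist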
TAAR1 antag conf – confirmation of human TAAR1 antagonists | shares compounds with TAAR1 antag | 2,400 compounds, 40% hits | TAAR1-expressing cells, fluorescence antagonist read-out | inhibition, % at 3 µM; in the data active means inhibition above about 49%;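 further: CHO-Ga16 host cells challenged with agonist PEA near its EC80; 0% = agonist at EC80 plus vehicle and 100% = vehicle with no agonist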
Ga16 ag counter-1 – nonselective Ga16 agonism, counter-screen; Ga16-expressing cells, calcium fluorescence, agonist counterscreen; activation, % at 3 µM; 2,400 compounds, 18% hits; shares compounds with TAAR1 antag; in the data active means activation above about 12%;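 further: 0% = vehicle wells and 100% = saturating stimulus response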
TAAR1 ag count – counter-screen for human TAAR1 antagonists: TAAR1 agonists; shares compounds with TAAR1 antag; hTAAR1 cell line, fluorescence activation, agonist mode; activation, % at 3 µM; 2,400 compounds, 2% hits; AID 651955; in the data active means activation above about 37%;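 further: CHO cells stably expressing TAAR1 with calcium dye readout; 0% = DMSO vehicle and 100% = full agonist response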
TAAR1 ag confirm – human TAAR1 agonism, confirmed | shares compounds with TAAR1 agonist | AID 651783 | activation, % at 3 µM | CHO RD-HGA16 TAAR1, Fluo-8 calcium fluorescence; scaled: DMSO 0%, maximal phenethylamine 100% | 2,400 compounds, 82% hits;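 active means activation above a cutoff set at the run's mean compound activation plus 3 SD, cut at about 39% in these data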
Ga16 ag counter-2 – nonselective agonist in parental cells, TAAR1 agonist counter-screen | shares compounds with TAAR1 agonist | CHO-Ga16 parental, Fluo-8 calcium fluorescence; normalized to maximal ATP response, DMSO zero | activation, % at 3 µM | 2,400 compounds, 50% hits;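 active means activation above the run cutoff, the mean activation over all tested wells plus 3 SD, cut at about 12% in these data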;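 further: 0% = DMSO wells and 100% = maximal ATP response on the peak over basal ratio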
TAAR1 desens – human TAAR1 agonist that also desensitizes the receptor; shares compounds with TAAR1 agonist; CHO RD-HGA16 hTAAR1, Fluo-8 calcium, beta-PEA response inhibition; inhibition, % at 3 µM; 2,400 compounds, 46% hits; AID 651951;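 active means inhibition above the run cutoff, the mean inhibition of all test compounds plus 3 SD, cut at about 49% in these data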;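 further: beta-PEA stimulus applied at its EC80; loss of beta-PEA calcium signal after compound pretreatment read as receptor desensitization; 0% = DMSO with beta-PEA at EC80 and 100% = DMSO alone without agonist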
Ga16 nonsel ant – nonselective Ga16 antagonism, counter-screen; inhibition, % at 3 µM; 2,400 compounds, 39% hits; CHO-Ga16 ATP-induced calcium, Fluo-8 fluorescence; shares compounds with TAAR1 agonist;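 active means inhibition above the plate's mean compound inhibition plus 3 SD, computed per plate, cut at about 22% in these data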;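 further: 0% = EC80 ATP with DMSO and 100% = DMSO wells without ATP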
GalR3 conf – GalR3 (human) antagonism, confirmation; AID 652245; 1,600 compounds, 59% hits; shares compounds with GalR3 antagonist; HEK293 GalR3 CNG cAMP biosensor, membrane potential fluorescence; galR3 fused to GalR1 carboxy tail; challenged with forskolin and galanin at EC90; inhibition, % at 3 µM;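 active means inhibition above the primary screen's cutoff, the mean inhibition of all screened compounds plus 3 SD, cut at about 13% in these data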;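 further: 0% = forskolin plus galanin and 100% = forskolin alone with DMSO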
HEK-CNG parental – counter-screen for GalR3 antagonists: nonspecific agonists in parental HEK-CNG cells; shares compounds with GalR3 antagonist; HEK293-CNG parental cells, cAMP membrane potential fluorescence; normalised: DMSO wells 0%, forskolin wells 100%; activation, % at 3 µM; 1,600 compounds, 10% hits; in the data active means activation above about 1.3%
* = called active by the depositor. Hits are enriched below; roughly 4.2% of the tested compounds scored in any of these assays.

For COc1cc(NCc2ccccc2O)c2ncccc2c1 the results were GalR3 antagonist -2.5, TAAR1 agonist 1.4 and TAAR1 antag 3.7.
Screening O=C(O)C[C@H]1c2cc(C(F)(F)F)ccc2S(=O)(=O)N1C1CCCC1 returned CHO parental Ca 3.9, OX1R antag-1 -22.3, OX1R antag-2 13.3, GalR3 antagonist -3.5, TAAR1 agonist 12.2 and TAAR1 antag -10.1.
CN1C(C(=O)NCCc2cccs2)CC2Cn3c(nc4cc(Cl)c(Cl)cc43)C21 (stereo not drawn) was read as CHO parental Ca -7.6, OX1R antag-1 0.7, OX1R antag-2 32.0, GalR3 antagonist -4.3, TAAR1 agonist 68.6*, TAAR1 antag 8.1, TAAR1 ag confirm 82.8*, Ga16 ag counter-2 5.5, TAAR1 desens 46.7 and Ga16 nonsel ant 14.7.
For C/C(CCC(C)C)=N\Nc1ccc(S(N)(=O)=O)cc1[N+](=O)[O-] the results were CHO parental Ca -8.1, OX1R antag-1 -16.5, OX1R antag-2 25.1, GalR3 antagonist -1.4, TAAR1 agonist -2.6 and TAAR1 antag 13.7.
COc1ccc(/C=C/C(=O)OCC(=O)Nc2nnc(-c3ccccc3)o2)c(OC)c1 was read as GalR3 antagonist -4.1, TAAR1 agonist 0.2 and TAAR1 antag -13.3.
`COc1ccccc1-c1ccc(SCC(=O)NCCc2ccccc2)nn1` gave CHO parental Ca -14.1, OX1R antag-1 -24.7, OX1R antag-2 25.4, GalR3 antagonist -1.8, TAAR1 agonist 14.7 and TAAR1 antag -24.9.
`COc1ccc2cc(C(c3nnnn3C3CCCC3)N3CCc4ccccc4C3)c(=O)[nH]c2c1` (stereo not drawn) gave CHO parental Ca -11.6, OX1R antag-1 -23.4, OX1R antag-2 11.2, GalR3 antagonist -3.8, TAAR1 agonist 45.7*, TAAR1 antag -1.6, TAAR1 ag confirm 38.7*, Ga16 ag counter-2 2.8, TAAR1 desens 3.3 and Ga16 nonsel ant 13.1.
For c1ccc(SCCOCCN2CCOCC2)cc1 the results were CHO parental Ca -9.5, OX1R antag-1 -15.6, OX1R antag-2 4.8, GalR3 antagonist -11.5, TAAR1 agonist 0.0 and TAAR1 antag -2.0.
Screening Cc1cc(C)nc(OC(C(=O)O)C(OCCc2ccccc2)(c2ccc(F)cc2)c2ccc(F)cc2)n1 (stereo not drawn) returned CHO parental Ca -14.6, OX1R antag-1 -19.6, OX1R antag-2 5.2, GalR3 antagonist -3.6, TAAR1 agonist 121.7*, TAAR1 antag 1.0, TAAR1 ag confirm 127.8*, Ga16 ag counter-2 89.5*, TAAR1 desens 25.7 and Ga16 nonsel ant 4.9.
`CC(=O)c1c(NCCc2ccccc2)nc(=S)n(-c2ccccc2)c1C` gave CHO parental Ca -8.3, OX1R antag-1 -20.7, OX1R antag-2 4.4, GalR3 antagonist -2.5, TAAR1 agonist 49.7*, TAAR1 antag 11.7, TAAR1 ag confirm 70.6*, Ga16 ag counter-2 18.1*, TAAR1 desens 23.9 and Ga16 nonsel ant 6.5.
O=C(NCCc1ccccc1)c1cc2ncc(Br)cn2n1 was read as CHO parental Ca -2.6, OX1R antag-1 -10.9, OX1R antag-2 21.2, GalR3 antagonist -4.5, TAAR1 agonist 47.6*, TAAR1 antag 0.7, TAAR1 ag confirm 57.1*, Ga16 ag counter-2 1.4, TAAR1 desens 21.9 and Ga16 nonsel ant 11.8.
`CCOc1ccc(-c2csc(NC(=O)c3cccc(N4C(=O)CCC4=O)c3)n2)cc1` gave CHO parental Ca 11.0, OX1R antag-1 -18.6, OX1R antag-2 15.0, GalR3 antagonist -5.1, TAAR1 agonist 18.8, TAAR1 antag 68.1*, TAAR1 nonsel count 31.7*, TAAR1 antag conf 43.9, Ga16 ag counter-1 12.1* and TAAR1 ag count 13.6.
`Cc1nn(CCCC(=O)NCCc2ccccc2)c(=O)c2nccn12` gave CHO parental Ca -11.3, OX1R antag-1 -19.4, OX1R antag-2 6.3, TAAR1 agonist 44.3*, TAAR1 antag -34.1, TAAR1 ag confirm 66.3*, Ga16 ag counter-2 2.5, TAAR1 desens 5.9 and Ga16 nonsel ant 6.7.
CC1CCCN(CCC(=O)c2ccc(Br)cc2)C1 (stereo not drawn) was read as CHO parental Ca 2.1, OX1R antag-1 4.7, OX1R antag-2 8.3, GalR3 antagonist -1.2, TAAR1 agonist 75.0*, TAAR1 antag 22.1, TAAR1 ag confirm 92.8*, Ga16 ag counter-2 3.3, TAAR1 desens 57.4* and Ga16 nonsel ant 7.1.
Cc1ccc(-c2c(C(=O)N/N=C/c3cccnc3)nnn2-c2nonc2N)cc1 was read as CHO parental Ca -14.0, OX1R antag-1 -6.9, OX1R antag-2 36.8, GalR3 antagonist -10.3, TAAR1 agonist 9.7 and TAAR1 antag 6.3.
